Data published in the array DNA melting data of Ke et al. (doi:10.1101/2024.01.08.574731).

Columns and labels:
[1] = folding enthalpy; higher = less favourable; fluorescence melt of hairpins on a sequencing array, two-state fit; conditions: sodium 0.088 M
Summary of the method: (§1)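 Melting temperature and folding enthalpy were obtained by bootstrapped two-state fitting. Fits used Cy3 fluorescence of library hairpins with annealed Cy3 and quencher oligos on a sequenced MiSeq flow cell, imaged in 50 mM Na-HEPES pH 8.0, 25 mM NaCl in 2.5 °C steps up to 60 °C and normalised to pre-quench Cy3 and control constructs. Four replicates were combined by inverse-variance weighting, and fitted temperatures were raised by 9.35 °C to match UV melts.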

[2] = melting temperature; fluorescence melt of hairpins on a sequencing array, two-state fit, raised by 9.35 °C to match UV melts; conditions: sodium 0.088 M
Summary of the method: as §1

Sequence	folding enthalpy [1] [kcal/mol]	Tm [2] [°C]
GCTTCGCGAAAGCGAGC (((.(((....))))))	-15.6	61.4
GTCCCAGAAATGGGAC ((((((....))))))	-33.7	64.3
GATCTCCTTAGAGATC ((((((....))))))	-37.1	56.4
GATCTCTCGGGAGATC ((((((....))))))	-38.3	53.5
GCGCGCTCGAAAGAGCGC (((..(((....))))))	-6.02	66.8
GAGGTTGGAAACAATCTC (((.(((....))).)))	-35.5	44.1
GGTCTGGGAAACCAGATC (.(((((....))))).)	-25.8	49.4
GAAAAGACGAAAGTCTTC (((..(((....))))))	-11.8	35.6
GTCGTGCGAAAGCATGAC (((.(((....))).)))	-34.8	66.3
GATCGGGTATCCGATC ((((((....))))))	-37.6	65.4
GATCCTCTCTAGGATC ((((((....))))))	-38.2	51.6
GTGACGGGAAACCATCAC ((((.((....)).))))	-32.6	42.1
GATCCGCCGGCGGATC ((((((....))))))	-45.4	68.9
GCTTTGCGAAAGCTACGC ((.(.((....)).).))	-13.2	45.4
GTAAAAGGAAACTTTTAC (((((((....)))))))	-37.1	46.4
GATCTGAGGTCAGATC ((((((....))))))	-40.6	49.4
GAGCACGAAAGTGTGCTC ((((((....)))..)))	-31.2	58.6
GCGGCCGAAAGGCTACGC ((((((....)))..)))	-19.6	61.1
GGTAGTGCGAAAGCAACC (((..(((....))))))	-10.8	32
GTAACGCCGAAAGGCTAC (((..(((....))))))	-6.97	27.1
GCGTACTACGC ((((...))))	-24.6	55.2
GCTAACGAAAGTTCGAGC ((((((....)))..)))	-14.9	32.5
GCCCGGCGAAAGCCCTGC ((..(((....)))..))	-8.41	30.7

Sequence	folding enthalpy [1] [kcal/mol]	Tm [2] [°C]
GGTCCAGGAAACTGGGCC ((.((((....)))).))	-43.4	60.2
GATGCCGGAAACAGCATC (((((.(....).)))))	-36.8	46
GCGAGCGGAAACACTCGC (((((.(....).)))))	-48.3	56.2
GTCTACGAAAGTACGAC ((((((....))).)))	-22.8	38.1
GTATACGAAAGTATTAC ((((((....))).)))	-13.9	32.8
GCTCCCCGAAAGGGTAGC (((.(((....))).)))	-21.7	54
GCGCAGCGAAAGCTCCGC (((.(((....))).)))	-34.1	44.7
GCACGGCGAAAGCCTGC (((.(((....))))))	-18.1	58.7
GCTGAAGGAAACTTTGGC ((..(((....)))..))	-20	33
GTCATGCGAAAGCAAGAC (((.(((....))).)))	-29.6	52.4
GTCGAGGGAAACCCCGAC ((((.((....)).))))	-38.9	52
GACCCCGAAAGGGTGGTC ((((((....)))..)))	-16.5	49.4
GTGTAAGGAAACTTATAC ((.((((....)))).))	-19.6	33.8
GCATCACCGAAAGGTTGC (((..(((....))))))	-19.1	37.4
GAATGGCGAAAGCCTTC (((.(((....))))))	-11.9	41.1
GATCGTTCCAACGATC ((((((....))))))	-39.5	58.6
GGGTGGGGAAACCCGCCC (((.(((....))).)))	-33.6	67.3
GATCCAGGGTGGATC ((((((...))))))	-31.5	49.3
GCGCCAGGAAACTGGCAC (.(((((....))))).)	-12.2	47.5
GATAGCCGAAAGGCATC (((.(((....))))))	-12.2	43.3
GGACCCGAAAGGGTCTCC ((((((....)))..)))	-7.17	58.9
GGTCTCGGAAACGGGATC (.((.((....)).)).)	-28.8	39
CGGAGACGGAAACGTCCG (((..(((....))))))	-17.6	47.1

Sequence	folding enthalpy [1] [kcal/mol]	Tm [2] [°C]
GCTCGGGGAAACCCGGGC ((.((((....)))).))	-34.6	59.2
GCCACGCGAAAGCGCCGC ((..(((....)))..))	-8.83	29.1
GCAAGTGAAAACTTGC ((((((....))))))	-35.4	61.5
GACAAACGAAAGTTGGTC (((.(((....))).)))	-29.9	49.6
GCTTCGCGAAAGCCTAGC (((..((....))..)))	-14.7	37.4
AGACCGAAAGGTCT (((((....)))))	-21.1	68.6
GAGGAACGAAAGTTTCTC (((.(((....))).)))	-35.9	49.9
GCTCAGCGAAAGCGAAGC (((..((....))..)))	-18.5	43.3
GATCCCTCCTGGGATC ((((((....))))))	-37	61
GGTGGCTCGAAAGAGACC (((..(((....))))))	-13.5	42
GATCGTCTGTACGATC ((((((....))))))	-38.3	55.7
GAGCAGCGAAAGCTCTC (((.(((....))))))	-17.6	47.4
GCTCAGGGAAACTTGGGC ((.((.(....).)).))	-20.6	35.3
GTCTCAGGAAACTGAGGC (.(((((....))))).)	-37.3	51.1
GGAGCCGAAAGGCCCTCC ((((((....)))..)))	-12.8	64.6
GAGTAAGGAAACTTGCTC (((.(((....))).)))	-27.8	40.3
TGAAGGAAACTTCA (((((....)))))	-13.9	31.8
GAGGCCGAAAGGCCCTC ((((((....))).)))	-9.16	58
GACCAAGGAAACTTGATC ((.((((....)))).))	-16.8	28.8
GTCGTCGAAAGACGTGAC ((((((....)))..)))	-10.8	39.6
GTGTGGGGAAACCTGCAC (((..((....))..)))	-31.9	44.8
GGGCTCGGAAACGAGCTC (.(((((....))))).)	-15	62.9
GCCAAGCGAAAGCTACGC ((..(((....)))..))	-11	34.7

Sequence	folding enthalpy [1] [kcal/mol]	Tm [2] [°C]
GGAGAAGGAAACCTCTCC (((((.(....).)))))	-28.6	37.7
GATCCCGAAGGGGATC ((((((....))))))	-19.7	65.5
GCGGTTCTCCGC ((((....))))	-31.9	58.3
GCACTACGAAAGTATTGC (((.(((....))).)))	-31.2	45.9
GGGGTCGAAAGACGCCC ((((((....))).)))	-18.8	57.7
GGGGATGGAAACATCTCC ((.((((....)))).))	-32.1	50.3
GATCAATCATTTGATC ((((((....))))))	-37.3	45.5
GATCAATTTGTTGATC ((((((....))))))	-35.6	47.3
GATCTTCTAAAAGATC ((((((....))))))	-30.2	42
GGCAGCACGAAAGTGGCC (((..(((....))))))	-22.3	51
GGGGCAGGAAACCGCCCC (((((.(....).)))))	-30.3	63.8
GATCAGAATTCTGATC ((((((....))))))	-43.5	50.4
GATGACGAAAGTCGGATC ((((((....)))..)))	-13.4	34.3
GATCGGGGCCCGATC ((((((...))))))	-41.2	60.5
GGGCATCGAAAGATCCC (((.(((....))))))	-30.4	50.4
GAGAGGCGAAAGCCCCTC (((.(((....))).)))	-17.3	51.7
GTTACAGGAAACTGTAAC (((((((....)))))))	-42.8	55.5
GATCCGTCGTCGGATC ((((((....))))))	-36.3	60.1
GATCGTTGACACGATC ((((((....))))))	-38.3	52.6
GGGTTGGGAAACCAGCTC (.(.(((....))).).)	-18.6	36.1
GATGGCGAAAGCCCCATC ((((((....)))..)))	-7.84	25.5
GCCTGGCGAAAGCAACGC ((.(.((....)).).))	-4.54	23.9
GCAAAGCGAAAGCGTAGC ((.(.((....)).).))	-17.1	55.9
